Measured values: ChEMBL document CHEMBL3244142, “Antifungal properties of 2-bromo-3-fluorosuccinic acid esters and related compounds” (1977)
In brackets after ≈: the same amount, converted by molar mass.

How the values were obtained:
Mucor mucedo [1] = assay: Antifungal activity against Mucor mucedo ATCC 7941 at pH 5.6 after 5 days in absence of 10% beef serum; format: functional
Mucor mucedo [2] = assay: Antifungal activity against Mucor mucedo ATCC 7941 at pH 5.6 after 20 h in presence of 10% beef serum; settings: ATCC 7941, 20 h
Mucor mucedo [3] = assay: Antifungal activity against Mucor mucedo ATCC 7941 at pH 7 after 20 h in absence of 10% beef serum; settings: ATCC 7941, 20 h
Candida albicans [4] = assay: Antifungal activity against Candida albicans ATCC 10231 at pH 5.6 after 5 days in presence of 10% beef serum; format: functional
[5] = test system: Trichophyton mentagrophytes; assay: Antifungal activity against Trichophyton mentagrophytes ATCC 9129 at pH 5.6 after 5 days in absence of 10% beef serum; format: functional
How it was run: (§1)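 Agar-dilution MIC in Sabouraud dextrose agar at pH 5.6 or 7.0, with or without 10% beef serum. Plates were incubated at 28 °C for 5 days. MIC is the lowest concentration (µg/mL) giving 100% inhibition. Steps were 1 µg/mL up to 10, 2 µg/mL from 10–20, and 10 µg/mL from 20–100; 100 µg/mL was the top level, and no inhibition there is scored as >100.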

Aspergillus niger [6] = assay: Antifungal activity against Aspergillus niger ATCC 1004 at pH 5.6 after 5 days in presence of 10% beef serum; format: functional; how it was run: as §1
Aspergillus niger [7] = assay: Antifungal activity against Aspergillus niger ATCC 1004 at pH 7 after 5 days in presence of 10% beef serum; format: functional; how it was run: as §1
[8] = test system: Trichophyton mentagrophytes; assay: Antifungal activity against Trichophyton mentagrophytes ATCC 9129 at pH 7 after 5 days in absence of 10% beef serum; format: functional; how it was run: as §1
Candida albicans [9] = assay: Antifungal activity against Candida albicans ATCC 10231 at pH 7 after 20 h in absence of 10% beef serum; settings: ATCC 10231, 20 h
[10] = test system: Trichophyton mentagrophytes; assay: Antifungal activity against Trichophyton mentagrophytes ATCC 9129 at pH 7 after 5 days in presence of 10% beef serum; format: functional; how it was run: as §1
Aspergillus niger [11] = assay: Antifungal activity against Aspergillus niger ATCC 1004 at pH 5.6 after 5 days in absence of 10% beef serum; format: functional; how it was run: as §1
Aspergillus niger [12] = assay: Antifungal activity against Aspergillus niger ATCC 1004 at pH 7 after 5 days in absence of 10% beef serum; format: functional; how it was run: as §1
Candida albicans [13] = assay: Antifungal activity against Candida albicans ATCC 10231 at pH 7 after 5 days in presence of 10% beef serum; format: functional
Candida albicans [14] = assay: Antifungal activity against Candida albicans ATCC 10231 at pH 5.6 after 20 h in absence of 10% beef serum; settings: ATCC 10231, 20 h
Mucor mucedo [15] = assay: Antifungal activity against Mucor mucedo ATCC 7941 at pH 7 after 20 h in presence of 10% beef serum; settings: ATCC 7941, 20 h
[16] = test system: Trichophyton mentagrophytes; assay: Antifungal activity against Trichophyton mentagrophytes ATCC 9129 at pH 5.6 after 5 days in presence of 10% beef serum; format: functional; how it was run: as §1
Candida albicans [17] = assay: Antifungal activity against Candida albicans ATCC 10231 at pH 7 after 5 days in absence of 10% beef serum; format: functional
Mucor mucedo [18] = assay: Antifungal activity against Mucor mucedo ATCC 7941 at pH 7 after 5 days in absence of 10% beef serum; format: functional
Mucor mucedo [19] = assay: Antifungal activity against Mucor mucedo ATCC 7941 at pH 5.6 after 5 days in presence of 10% beef serum; format: functional
Mucor mucedo [20] = assay: Antifungal activity against Mucor mucedo ATCC 7941 at pH 7 after 5 days in presence of 10% beef serum; format: functional
Candida albicans [21] = assay: Antifungal activity against Candida albicans ATCC 10231 at pH 5.6 after 5 days in absence of 10% beef serum; format: functional
[22] = Mucor mucedo, ATCC 7941, 120 h, read-out: MIC
[23] = Candida albicans, ATCC 10231, 120 h, read-out: MIC
[24] = Trichophyton mentagrophytes, ATCC 9129, 120 h, read-out: MIC
[25] = Aspergillus niger, ATCC 1004, 120 h, read-out: MIC

Structure (SMILES)	MIC (Mucor mucedo [1]; [22]) [µg/mL]	MIC (Mucor mucedo [2]) [µg/mL]	MIC (Mucor mucedo [3]) [µg/mL]	MIC (Candida albicans [4]; [23]) [µg/mL]	MIC [5, 24] [µg/mL]	MIC (Aspergillus niger [6]; [25]) [µg/mL]	MIC (Candida albicans [9]) [µg/mL]	MIC [10, 24] [µg/mL]	MIC (Aspergillus niger [12]; [25]) [µg/mL]	MIC (Candida albicans [13]; [23]) [µg/mL]	MIC (Candida albicans [14]) [µg/mL]	MIC (Aspergillus niger [7]) [µg/mL]	MIC [8] [µg/mL]	MIC (Mucor mucedo [20]) [µg/mL]	MIC (Aspergillus niger [11]) [µg/mL]	MIC [16] [µg/mL]	other results
COC(=O)[C@H](F)[C@@H](Br)C(=O)OC (relative stereo)	12 (≈ 49.4 µM)	12	14 (≈ 57.6 µM)	8	< 1	14	16 (≈ 65.8 µM)	6	30 (≈ 123 µM)	16	6 (≈ 24.7 µM)	–	–	–	–	–	MIC (Aspergillus niger [7]; [25]): 40 µg/mL; MIC [8, 24]: 3 µg/mL (≈ 12.3 µM); MIC (Aspergillus niger [11]; [25]): 12 µg/mL (≈ 49.4 µM); MIC (Mucor mucedo [15]): 20 µg/mL; MIC [16, 24]: 3 µg/mL
COC(=O)C(Br)C(Br)C(=O)OC (racemic)	–	–	–	–	–	–	–	–	–	–	–	40	4 (≈ 13.2 µM)	14	14 (≈ 46.1 µM)	4	MIC (Mucor mucedo [1]): 6 µg/mL (≈ 19.7 µM); MIC (Candida albicans [4]): 20 µg/mL; MIC [5]: 2 µg/mL (≈ 6.58 µM); MIC (Candida albicans [17]): 30 µg/mL (≈ 98.7 µM); MIC (Aspergillus niger [6]): 30 µg/mL; MIC (Mucor mucedo [18]): 8 µg/mL (≈ 26.3 µM); MIC (Mucor mucedo [19]): 9 µg/mL; MIC [10]: 10 µg/mL; MIC (Aspergillus niger [12]): 40 µg/mL (≈ 132 µM); MIC (Candida albicans [21]): 16 µg/mL (≈ 52.6 µM); MIC (Candida albicans [13]): 60 µg/mL
COC(=O)C(Br)C(Br)C(=O)OC (stereo in doubt)	6 (≈ 19.7 µM)	14	12 (≈ 39.5 µM)	30	2 (≈ 6.58 µM)	50	50 (≈ 165 µM)	20	60 (≈ 197 µM)	70	20 (≈ 65.8 µM)	90	9 (≈ 29.6 µM)	30	30 (≈ 98.7 µM)	12	–
